Numbering of substitutions follows the chain as printed. Values belong to the molecule of their own block, whether it stands above or below them.
Assays:
human ARG2 = biological target: T1, human ARG2 (Homo sapiens, UniProt P78540); test: Isothermal titration calorimetry with free ARG2; assay type: binding; details: KD (ITC), free ARG2 20 µM monomer, 25°C
T1 sequence (P78540 23-354): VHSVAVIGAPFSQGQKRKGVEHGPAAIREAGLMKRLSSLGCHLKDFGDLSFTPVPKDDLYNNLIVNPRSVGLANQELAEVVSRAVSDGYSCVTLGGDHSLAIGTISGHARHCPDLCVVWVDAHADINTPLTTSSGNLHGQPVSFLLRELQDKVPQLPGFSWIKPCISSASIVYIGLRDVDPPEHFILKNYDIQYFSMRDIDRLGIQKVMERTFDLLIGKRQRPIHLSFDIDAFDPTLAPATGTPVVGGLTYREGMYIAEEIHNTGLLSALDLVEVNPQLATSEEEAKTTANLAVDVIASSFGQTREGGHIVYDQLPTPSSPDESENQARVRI
Summary of the method: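 ITC on a MicroCal VP at 25°C. A 750 µM (0.75 mM) boronic acid arginase-inhibitor ligand was titrated into 20 µM recombinant human ARG2 (monomer concentration). Thermograms were integrated, and isotherms were fitted to a one-site (one-to-one) binding model. Error was taken as a 68.3% confidence interval.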

[1] = biological target: T2, ARG2-C0021158 Fab complex (Homo sapiens, UniProt P78540); test: Isothermal titration calorimetry with ARG2-C0021158 Fab complex; assay type: binding; details: ARG2 + C0021158 Fab 1:1 mix, 20 µM each
T2 sequence (P78540 23-354): T1 sequence (P78540 23-354)
Summary of the method: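 ITC on a MicroCal VP at 25°C. Recombinant human ARG2 and test Fab were mixed 1:1 at 20 µM each (ARG2 as monomer) and pre-incubated 1 h at 20°C. Boronic acid arginase-inhibitor ligand at 0.50 mM was then titrated in. Isotherms were fitted to a one-site binding model.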

mouse cancer models = details: cited from earlier work
[2] = test system: CD3/CD28 co-stimulated T-cells; test: In vitro T-cell proliferation assay; assay type: cell-based, human; details: ARG2 15 µg/ml; BrdU
Summary of the method: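 Human PBMCs were isolated from leukocyte cones by Ficoll gradient, and T cells were enriched by negative selection. 40000 cells/well in RPMI 1640 with 5% human serum albumin were activated with CD3/CD28 (1:40) for 45 min at 37°C, 5% CO2. Antibody titrations in TBS/NaCl were added for 30 min, then recombinant human trimeric ARG2 (15 µg/ml final). Incubation lasted 96 h total, with BrdU added at 78 h and read by ELISA. Data were expressed as % of control, with EC50 from a four-parameter fit.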

mRCC CL-19 cell line = details: high expressing ARG2 mRCC CL-19 cell line; cited from earlier work
crystal structure = biological target: the molecule itself; test: crystal structure
[3] = biological target: biotinylated recombinant human ARG2 trimer (human, UniProt P78540, biotin (site not stated))
[4] = biological target: recombinant human Arginase 2 (ARG2) trimer, residues 23-354, C-terminal His6-tag (human, UniProt P78540); test: crystal structure

Kd (human ARG2): ~7 µM
binding to C0021158-bound ARG2 (ITC) [1]: no interaction
Molecule: Cl.N[C@@H](CSCCB(O)O)C(=O)O [BEC, S-(2-Boronoethyl)-L-cysteine hydrochloride]

Molecule: C[C@H](N)C(=O)N1C[C@H](CCCB(O)O)[C@](N)(C(=O)O)C1 [CB-1158]
tumor growth (mouse cancer models; mouse cancer models): reduces tumor growth

Molecule: NC(=NCCC[C@H](N)C(=O)O)NO [NHLA, N^G-hydroxy-L-arginine]
restoration of ARG2-inhibited T-cell proliferation [2]: partially restore

Molecule: N=C(NO)NCC[C@H](N)C(=O)O [nor-NOHA, N^ω-hydroxy-nor-L-arginine]
cell growth (mRCC CL-19 cell line): significantly suppressed cell growth
anti-tumor effect in vivo (mouse cancer models; in vivo mouse models): anti-tumor effects

B1: recombinant human Arginase 2 (ARG2) trimer, residues 23-354, C-terminal His6-tag (enzyme, UniProt P78540 23-354, looked up)
chain: T1 sequence (P78540 23-354)
stoichiometry N (crystal structure): 3

Kd [3]: 0.000173 µM
B2: C0021177 (antibody, V domains shown)
VH: EVQLLESGGGLVQPGGSLRLSCAASGFTFRYEVAAWVRQAPGKGLEWVSAISGPAPKGYYADSVKGRFTISRDNSKNTLYLQMNSLRAEDTAVYYCARLRADLGLYMDLWGRGTLVTVSS
VL: QSELTQPPTASAAPGQKVTISCSGSSSNIGNHYVSWYQQLPGTAPKLLIYDTTVLSSGIPDRFSGSKSGTSATLGITGLQTGDEADYYCGTWDELTSNLVFGGGTKLTVL

stoichiometry N [4]: 3 Fab per ARG2 trimer
B3: C0021158 Fab (Fab, V domains shown)
VH: B2 VH with A55I
VL: B2 VL with E3V, T9S, A10V, T52N, T53S, V54E, L55R, S56T, S57A, I59V

Source: paper PMC7531564 (mAbs, 2020)
